Assay results from different studies.
MTNR1A: Melatonin receptor type 1A (MTNR1A, Homo sapiens, UniProt P48039)

| Compound | target | test | system | setting | endpoint | result |
| --- | --- | --- | --- | --- | --- | --- |
| COc1ccc2cccc(C(CO)CNC(=O)CF)c2c1 (stereo not drawn) | MTNR1A | β-arrestin recruitment, agonist | CHO-K1 | 90 min | Emax | 101% |
| Nc1ncc(-c2nc(N3CCOCC3)nc(N3CCOCC3)n2)c(C(F)F)n1 | Serine/threonine-protein kinase SIK3 (SIK3, Homo sapiens, UniProt Q9Y2K2) | binding, competition with immobilised ligand |  | 10 µM | remaining binding | 72% |
| CCN(CC)CCCC[C@H](NC(=O)[C@H](CC(C)C)NC(=O)[C@H](C)NC(=O)[C@H](Cc1ccccc1)NC(=O)c1ccc(C(C)(C)C)cc1)C(=O)N[C@@H](CO)C(=O)OC | MTNR1A | ligand displacement, radioligand |  | 10 µM | remaining binding | 92.1% |
| COc1ncccc1-c1cnn2ccc(N3CCN(C(=O)OC(C)C)CC3)nc12 | Activin receptor type-2B (ACVR2B, Homo sapiens, UniProt Q13705) | binding, competition with immobilised ligand |  | 1 µM | remaining binding | 69% |
| Cc1nn(C)cc1-c1nc2c(N3CCN(Cc4ccc(Cl)cc4)CC3)c(Cl)cnc2[nH]1 | Tyrosine-protein kinase receptor Tie-1 (TIE1, Homo sapiens, UniProt P35590) | binding, competition with immobilised ligand |  | 1 µM | remaining binding | 47% |
| CCC(N)Cc1cc(OC)c(COC)cc1OC (stereo not drawn) | 5-hydroxytryptamine receptor 2C (HTR2C, Homo sapiens, UniProt P28335) | G protein activation, agonist, BRET |  |  | Emax | 82% |
| C#Cc1n[nH]c2c(-c3cn([C@@H](C)c4ccccn4)c(=O)[nH]c3=O)cc(F)cc12 | Aurora kinase C (AURKC, Homo sapiens, UniProt Q9UQB9) | enzyme activity, inhibitor |  | 0.1 µM | inhibition | 1.4% |
| CN[C@@]1(c2ccccc2Cl)CCCCC1=O | Fatty-acid amide hydrolase 1 (FAAH, Homo sapiens, UniProt O00519) | enzyme activity, inhibitor |  | 30 µM | inhibition | 11% |
| COc1ccc2[nH]cc(CCNC(=O)CI)c2c1 | MTNR1A | β-arrestin recruitment, agonist | CHO-K1 | 90 min | Emax | 92% |
